How the values were obtained:
[1] = Antimalarial activity was determined in female mice (Mus musculus) after intraperitoneal administration of 50 mg; format: functional, Plasmodium chabaudi
Method in brief: (§1)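 4- to 5-week-old female ICR (CD-1) mice infected iv with 5×10^6 parasitized RBC of CQ-resistant 3CQ line of P. chabaudi AS, thawed from cryopreserved stock. Compound dissolved in DMSO, diluted with saline to 10% (w/v) DMSO, given ip 2 h post-infection and daily for 3 more days (four injections). Parasitemia (PRBC per 10 000 RBC, Giemsa thin films) read daily for 5 days; two mice per compound, three or five for some.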

[2] = chloroquine-resistant reversal activity was determined in female mice (Mus musculus) after intraperitoneal administration of 50 mg; format: functional, Plasmodium chabaudi
Method in brief: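 Female ICR CD-1 mice, 4–5 weeks old, given 5×10^6 P. chabaudi AS 3CQ (CQ-resistant) line PRBC iv (thawed from cryopreserved blood). 2 h later, test compound (in DMSO diluted with saline to 10% DMSO) ip plus chloroquine 3 or 4 mg/kg ip, repeated daily for 4 total injections. Controls: DMSO, CQ alone, compound alone. Parasitemia per 10 000 RBC on Giemsa smears daily for 5 days.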

[3] = test system: Mus musculus; experiment: Chloroquine resistant reversal activity was determined in female mice after intraperitoneal administration of 50 mg and 4 mg of chloroquine; format: functional
Method in brief: (§2)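 Female ICR (CD-1) mice, 4-5 weeks old, infected iv with 5×10^6 PRBC of CQ-resistant 3CQ line of P. chabaudi AS (cryopreserved stock). 2 h later, test compound (in DMSO diluted with saline to 10% w/v DMSO) given ip, followed by ip CQ; repeated for 3 more days (four injections). Groups: DMSO, CQ alone, compound alone, combination. Parasitemia from Giemsa thin films, daily days 0-4.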

[4] = test system: Mus musculus; experiment: Chloroquine resistant reversal activity was determined on day 0 in female mice after intraperitoneal administration of 10 mg and 4 mg of chloroquine; format: functional; method in brief: as §2
[5] = test system: Mus musculus; experiment: Chloroquine resistant reversal activity was determined on day 0 in female mice after intraperitoneal administration of 15 mg and 4 mg of chloroquine; format: functional; method in brief: as §2
[6] = test system: Mus musculus; experiment: Chloroquine resistant reversal activity was determined on day 2 in female mice after intraperitoneal administration of 10 mg and 4 mg of chloroquine; format: functional; method in brief: as §2
[7] = test system: Mus musculus; experiment: Chloroquine resistant reversal activity was determined on day 4 in female mice after intraperitoneal administration of 5 mg and 4 mg of chloroquine; format: functional; method in brief: as §2
[8] = test system: Mus musculus; experiment: Antimalarial activity was determined in female mice after intraperitoneal administration of 15 mg of the compound; format: functional; method in brief: as §1
[9] = test system: Mus musculus; experiment: Chloroquine resistant reversal activity was determined on day 1 in female mice after intraperitoneal administration of 5 mg and 4 mg of chloroquine; format: functional; method in brief: as §2
[10] = test system: Mus musculus; experiment: Chloroquine resistant reversal activity was determined on day 1 in female mice after intraperitoneal administration of 10 mg and 4 mg of chloroquine; format: functional; method in brief: as §2
[11] = test system: Mus musculus; experiment: Chloroquine resistant reversal activity was determined in female mice after intraperitoneal administration of 15 mg and 4 mg of chloroquine; format: functional; method in brief: as §2
[12] = test system: Mus musculus; experiment: Chloroquine resistant reversal activity was determined on day 0 in female mice after intraperitoneal administration of 5 mg and 4 mg of chloroquine; format: functional; method in brief: as §2
[13] = test system: Mus musculus; experiment: Chloroquine resistant reversal activity was determined on day 4 in female mice after intraperitoneal administration of 10 mg and 4 mg of chloroquine; format: functional; method in brief: as §2
[14] = test system: Mus musculus; experiment: Chloroquine resistant reversal activity was determined on day 2 in female mice after intraperitoneal administration of 5 mg and 4 mg of chloroquine; format: functional; method in brief: as §2
[15] = test system: Mus musculus; experiment: Chloroquine resistant reversal activity was determined on day 3 in female mice after intraperitoneal administration of 5 mg and 4 mg of chloroquine; format: functional; method in brief: as §2
[16] = test system: Mus musculus; experiment: Chloroquine resistant reversal activity was determined on day 1 in female mice after intraperitoneal administration of 15 mg and 4 mg of chloroquine; format: functional; method in brief: as §2
[17] = test system: Mus musculus; experiment: Chloroquine resistant reversal activity was determined on day 3 in female mice after intraperitoneal administration of 10 mg and 4 mg of chloroquine; format: functional; method in brief: as §2
[18] = test system: Mus musculus; experiment: Chloroquine resistant reversal activity was determined on day 4 in female mice after intraperitoneal administration of 15 mg and 4 mg of chloroquine; format: functional; method in brief: as §2
[19] = test system: Mus musculus; experiment: Chloroquine resistant reversal activity was determined on day 2 in female mice after intraperitoneal administration of 15 mg and 4 mg of chloroquine; format: functional; method in brief: as §2
[20] = test system: Mus musculus; experiment: Chloroquine resistant reversal activity was determined on day 3 in female mice after intraperitoneal administration of 15 mg and 4 mg of chloroquine; format: functional; method in brief: as §2
[21] = test system: Mus musculus; experiment: Chloroquine resistant reversal activity was determined on day 4 in female mice after intraperitoneal administration of 50 mg and 4 mg of chloroquine; format: functional; method in brief: as §2
[22] = test system: Mus musculus; experiment: Chloroquine resistant reversal activity was determined on day 0 in female mice after intraperitoneal administration of 40 mg and 4 mg of chloroquine; format: functional; method in brief: as §2
[23] = test system: Mus musculus; experiment: Chloroquine resistant reversal activity was determined on day 3 in female mice after intraperitoneal administration of 50 mg and 4 mg of chloroquine; format: functional; method in brief: as §2
[24] = test system: Mus musculus; experiment: Chloroquine resistant reversal activity was determined on day 2 in female mice after intraperitoneal administration of 40 mg and 4 mg of chloroquine; format: functional; method in brief: as §2
[25] = test system: Mus musculus; experiment: Chloroquine resistant reversal activity was determined on day 1 in female mice after intraperitoneal administration of 30 mg and 4 mg of chloroquine; format: functional; method in brief: as §2
[26] = test system: Mus musculus; experiment: Chloroquine resistant reversal activity was determined on day 1 in female mice after intraperitoneal administration of 40 mg and 4 mg of chloroquine; format: functional; method in brief: as §2
[27] = test system: Mus musculus; experiment: Chloroquine resistant reversal activity was determined on day 1 in female mice after intraperitoneal administration of 50 mg and 4 mg of chloroquine; format: functional; method in brief: as §2
[28] = test system: Mus musculus; experiment: Chloroquine resistant reversal activity was determined on day 0 in female mice after intraperitoneal administration of 50 mg and 4 mg of chloroquine; format: functional; method in brief: as §2
[29] = test system: Mus musculus; experiment: Chloroquine resistant reversal activity was determined on day 2 in female mice after intraperitoneal administration of 30 mg and 4 mg of chloroquine; format: functional; method in brief: as §2
[30] = test system: Mus musculus; experiment: Chloroquine resistant reversal activity was determined on day 4 in female mice after intraperitoneal administration of 40 mg and 4 mg of chloroquine; format: functional; method in brief: as §2
[31] = test system: Mus musculus; experiment: Chloroquine resistant reversal activity was determined on day 3 in female mice after intraperitoneal administration of 30 mg and 4 mg of chloroquine; format: functional; method in brief: as §2
[32] = test system: Mus musculus; experiment: Chloroquine resistant reversal activity was determined on day 4 in female mice after intraperitoneal administration of 30 mg and 4 mg of chloroquine; format: functional; method in brief: as §2
[33] = test system: Mus musculus; experiment: Chloroquine resistant reversal activity was determined on day 3 in female mice after intraperitoneal administration of 40 mg and 4 mg of chloroquine; format: functional; method in brief: as §2
[34] = test system: Mus musculus; experiment: Chloroquine resistant reversal activity was determined on day 0 in female mice after intraperitoneal administration of 30 mg and 4 mg of chloroquine; format: functional; method in brief: as §2
[35] = test system: Mus musculus; experiment: Chloroquine resistant reversal activity was determined on day 2 in female mice after intraperitoneal administration of 50 mg and 4 mg of chloroquine; format: functional; method in brief: as §2
[36] = test system: Mus musculus; experiment: Chloroquine resistant reversal activity was determined in female mice after intraperitoneal administration of 50 mg and 3 mg of chloroquine; format: functional; method in brief: as §2

## C=CCCCCC(O)CN1CCN(C2c3ccccc3CCc3ccccc32)CC1 (stereo unspecified)
[1]
  Antimalarial activity: 108%
[2]
  Reversal activity: 8.9%

## CC(=O)OCC#CCN1CCN(C2c3ccccc3CCc3ccccc32)CC1
[3]
  Reversal activity: 0%
[1]
  Antimalarial activity: 116%

## CCCCCCCCCCCCCCCCC(O)CN1CCN(C2c3ccccc3CCc3ccccc32)CC1 (stereo unspecified)
[1]
  Antimalarial activity: 67%
[2]
  Reversal activity: 68%

## C=CC(CO)N1CCN(C2c3ccccc3CCc3ccccc32)CC1 (stereo unspecified)
[4]
  Reversal activity: 0%
[5]
  Reversal activity: 0%
[6]
  Reversal activity: 37%
[7]
  Reversal activity: 17%
[8]
  Antimalarial activity: 103%
[9]
  Reversal activity: 69%
[10]
  Reversal activity: 59%
[11]
  Reversal activity: 2.6%
[12]
  Reversal activity: 0%
[13]
  Reversal activity: 8.6%
[14]
  Reversal activity: 35%
[15]
  Reversal activity: 33%
[16]
  Reversal activity: 37%
[17]
  Reversal activity: 23%
[18]
  Reversal activity: 2.6%
[19]
  Reversal activity: 13%
[20]
  Reversal activity: 4%

## Cl.c1ccc2c(c1)CCc1ccccc1C2N1CCN(C2c3ccccc3CCc3ccccc32)CC1
[1]
  Antimalarial activity: 108%
[2]
  Reversal activity: 81%

## C=CC(O)CN1CCN(C2c3ccccc3CCc3ccccc32)CC1 (stereo unspecified)
[4]
  Reversal activity: 0%
[5]
  Reversal activity: 0%
[21]
  Reversal activity: 0%
[22]
  Reversal activity: 0%
[23]
  Reversal activity: 0%
[6]
  Reversal activity: 21%
[24]
  Reversal activity: 10%
[25]
  Reversal activity: 55%
[3]
  Reversal activity: 0%
[26]
  Reversal activity: 33%
[7]
  Reversal activity: 11%
[27]
  Reversal activity: 42%
[9]
  Reversal activity: 76%
[10]
  Reversal activity: 62%
[12]
  Reversal activity: 0%
[28]
  Reversal activity: 0%
[29]
  Reversal activity: 38%
[13]
  Reversal activity: 6%
[14]
  Reversal activity: 32%
[30]
  Reversal activity: 0%
[15]
  Reversal activity: 12%
[31]
  Reversal activity: 2.9%
[16]
  Reversal activity: 49%
[17]
  Reversal activity: 7.9%
[32]
  Reversal activity: 0%
[18]
  Reversal activity: 5.4%
[33]
  Reversal activity: 0%
[34]
  Reversal activity: 0%
[1]
  Antimalarial activity: 82%
[19]
  Reversal activity: 16%
[20]
  Reversal activity: 9.5%
[35]
  Reversal activity: 6.2%

## C=CCCCCCCC(O)CN1CCN(C2c3ccccc3CCc3ccccc32)CC1 (stereo unspecified)
[1]
  Antimalarial activity: 68%
[2]
  Reversal activity: 6.8%

## Cl.c1ccc2c(c1)CCc1ccccc1C2N1CCNCC1
[3]
  Reversal activity: 2%
[1]
  Antimalarial activity: 68%

## CCC(O)CN1CCN(C2c3ccccc3CCc3ccccc32)CC1 (stereo unspecified)
[3]
  Reversal activity: 0%
[1]
  Antimalarial activity: 99%

## OC(COc1ccccc1)CN1CCN(C2c3ccccc3CCc3ccccc32)CC1 (stereo unspecified)
[1]
  Antimalarial activity: 136%
[2]
  Reversal activity: 113%

## CCCCCCCCCCCCC(O)CN1CCN(C2c3ccccc3CCc3ccccc32)CC1 (stereo unspecified)
[1]
  Antimalarial activity: 138%
[2]
  Reversal activity: 64%

## CCCCCCCCCCCCCCC(O)CN1CCN(C2c3ccccc3CCc3ccccc32)CC1 (stereo unspecified)
[1]
  Antimalarial activity: 122%
[2]
  Reversal activity: 110%

## COc1ccc(OCC(O)CN2CCN(C3c4ccccc4CCc4ccccc43)CC2)cc1 (stereo unspecified)
[36]
  Reversal activity: 90%
[1]
  Antimalarial activity: 147%

## CCCCCCC(O)CN1CCN(C2c3ccccc3CCc3ccccc32)CC1 (stereo unspecified)
[1]
  Antimalarial activity: 92%
[2]
  Reversal activity: 102%

## C=CCCC(O)CN1CCN(C2c3ccccc3CCc3ccccc32)CC1 (stereo unspecified)
[1]
  Antimalarial activity: 101%
[2]
  Reversal activity: 0%

## C=CC(C)N1CCN(C2c3ccccc3CCc3ccccc32)CC1 (stereo unspecified)
[3]
  Reversal activity: 0%
[1]
  Antimalarial activity: 22%

## OCC#CCN1CCN(C2c3ccccc3CCc3ccccc32)CC1
[3]
  Reversal activity: 0%
[1]
  Antimalarial activity: 121%

## CCCCCCCCC(O)CN1CCN(C2c3ccccc3CCc3ccccc32)CC1 (stereo unspecified)
[1]
  Antimalarial activity: 152%
[2]
  Reversal activity: 84%
